Results from ChEMBL document CHEMBL1138275, “Activity of sulfonium bisphosphonates on tumor cell lines” (J Med Chem, 2007).
pIC50: −log10 of the molar value.

What was measured:
[1] = system: NCI-H460; assay: Growth inhibition of human NCI-H460 cells after 4 days by MTT assay; format: functional, cell-based; conditions: NCI-H460, 96 h; for pIC50: read-out: IC50; for IC50: read-out: pIC50 (converted)
How it was run: (§1)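 Cell lines from NCI, grown in RPMI-1640 with 2 mM L-glutamine and 10% FBS at 37 °C, 5% CO2, 100% humidity. Aqueous 0.01 M stocks, half-log serial dilutions in medium, typically 316 µM to 10 nM. 5000 cells/well exposed 4 days. MTT added for 2 h, detergent lysis, overnight dark at room temperature, A600 read. IC50 from rectangular hyperbolic fit of percent inhibition.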

[2] = target: T1, Farnesyl pyrophosphate synthase (Homo sapiens, UniProt P14324); assay: Inhibition of human FPPS; conditions: for pIC50: read-out: IC50
T1 sequence (P14324 whole entry): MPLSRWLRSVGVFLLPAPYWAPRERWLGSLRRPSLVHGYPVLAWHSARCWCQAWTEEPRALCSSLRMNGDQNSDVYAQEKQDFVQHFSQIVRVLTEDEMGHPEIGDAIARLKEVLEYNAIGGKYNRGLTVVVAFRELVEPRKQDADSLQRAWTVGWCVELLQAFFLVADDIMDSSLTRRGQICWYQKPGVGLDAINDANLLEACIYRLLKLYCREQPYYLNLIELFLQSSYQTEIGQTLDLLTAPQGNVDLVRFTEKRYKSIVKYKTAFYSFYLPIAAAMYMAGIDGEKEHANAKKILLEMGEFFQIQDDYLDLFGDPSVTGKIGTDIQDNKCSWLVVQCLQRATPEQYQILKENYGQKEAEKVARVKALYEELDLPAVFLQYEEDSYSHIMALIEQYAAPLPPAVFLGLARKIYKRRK

[3] = system: MCF7; assay: Growth inhibition of human MCF7 cells after 4 days by MTT assay; format: functional, cell-based; conditions: MCF7, 96 h; for pIC50: read-out: IC50; for IC50: read-out: pIC50 (converted)
[4] = system: SF-268; assay: Growth inhibition of human SF268 cells after 4 days by MTT assay; format: functional, cell-based; conditions: SF-268, 96 h; for pIC50: read-out: IC50; for IC50: read-out: pIC50 (converted); how it was run: as §1

Structure (SMILES)	pIC50 [1]	IC50 [1]	pIC50 [2]	pIC50 [3]	IC50 [3]	IC50 ([2]; read-out: pIC50 (converted))	pIC50 [4]	IC50 [4]
O=P([O-])(O)C(O)(C[S+]1CCCCC1)P(=O)(O)O (stereo unspecified)	3.68	200 µM	–	3.52	316 µM	–	3.62	251 µM
O=P([O-])(O)C(O)(C[S+]1CCCC1)P(=O)(O)O (stereo unspecified)	3.90	126 µM	–	4.00	100 µM	–	4.00	100 µM
CCCCC[S+](C)CCC(O)(P(=O)([O-])O)P(=O)(O)O (stereo unspecified)	3.70	200 µM	–	3.41	398 µM	–	3.71	200 µM
O=P([O-])(O)C(O)(CC[S+]1CCCC1)P(=O)(O)O (stereo unspecified)	3.80	158 µM	–	3.71	200 µM	–	3.89	126 µM
CCC[S+](C)CCC(O)(P(=O)([O-])O)P(=O)(O)O (stereo unspecified)	3.12	794 µM	–	3.09	794 µM	–	3.15	631 µM
C[S+](CCCOc1ccccc1)CCC(O)(P(=O)([O-])O)P(=O)(O)O (stereo unspecified)	3.82	–	–	3.74	–	–	3.77	–
O=P([O-])(O)C(O)(CC[S+]1CCC(c2ccccc2)C1)P(=O)(O)O (stereo unspecified)	3.61	251 µM	–	3.47	316 µM	–	3.58	251 µM
C[S+](CCc1ccccc1)CCC(O)(P(=O)([O-])O)P(=O)(O)O (stereo unspecified)	3.74	–	–	3.60	–	–	3.70	–
O=P([O-])(O)C(O)(CC[S+]1CCCCC1)P(=O)(O)O (stereo unspecified)	3.45	316 µM	–	3.29	501 µM	–	3.37	398 µM
CCC[S+](C)CC(P(=O)([O-])O)P(=O)(O)O (stereo unspecified)	4.02	100 µM	6.28	3.62	251 µM	–	3.65	200 µM
C[S+](C)CC(O)(P(=O)([O-])O)P(=O)(O)O (stereo unspecified)	3.72	200 µM	5.99	3.70	200 µM	–	3.77	158 µM
CCCCCCCCCC[S+](C)CC(P(=O)([O-])O)P(=O)(O)O (stereo unspecified)	6.49	0.316 µM	6.62	6.21	0.631 µM	–	6.43	0.398 µM
CCCCC[S+](C)CC(P(=O)([O-])O)P(=O)(O)O (stereo unspecified)	3.89	–	5.97	3.65	–	–	3.72	–

More lines, in order of rising pIC50 [1], values ahead:

pIC50 [1]	IC50 [1]	pIC50 [2]	pIC50 [3]	IC50 [3]	IC50 ([2]; read-out: pIC50 (converted))	Structure (SMILES)	pIC50 [4]	IC50 [4]
4.02	–	5.05	3.59	–	–	C[S+](C)CCC(O)(P(=O)([O-])O)P(=O)(O)O (stereo unspecified)	4.00	–
4.08	79.4 µM	–	4.02	100 µM	–	O=P([O-])(O)C(C[S+]1CCCC1)P(=O)(O)O (stereo unspecified)	4.06	79.4 µM
4.13	79.4 µM	–	3.79	158 µM	–	CCC[S+](C)CC(O)(P(=O)([O-])O)P(=O)(O)O (stereo unspecified)	4.02	100 µM
4.18	63.1 µM	–	3.98	100 µM	–	C[S+](CCCc1ccccc1)CCC(O)(P(=O)([O-])O)P(=O)(O)O (stereo unspecified)	4.18	63.1 µM
4.26	50.1 µM	–	4.24	63.1 µM	–	C[S+](CCCc1ccccc1)CC(P(=O)([O-])O)P(=O)(O)O (stereo unspecified)	4.31	50.1 µM
4.32	50.1 µM	–	4.34	50.1 µM	–	C[S+](CCCCc1ccccc1)CC(P(=O)([O-])O)P(=O)(O)O (stereo unspecified)	4.36	39.8 µM
4.59	25.1 µM	–	4.49	31.6 µM	–	CCCCCCCC[S+](C)CCC(O)(P(=O)([O-])O)P(=O)(O)O (stereo unspecified)	4.69	20 µM
4.63	25.1 µM	–	4.67	20 µM	–	C[S+](CCCCCc1ccccc1)CC(P(=O)([O-])O)P(=O)(O)O (stereo unspecified)	4.75	15.8 µM
4.78	15.8 µM	–	4.03	100 µM	–	C[S+](CCCOc1ccccc1)CC(O)(P(=O)([O-])O)P(=O)(O)O (stereo unspecified)	4.46	31.6 µM
4.86	12.6 µM	–	4.75	15.8 µM	–	C[S+](CCCc1ccccc1)CC(O)(P(=O)([O-])O)P(=O)(O)O (stereo unspecified)	4.97	10 µM
4.91	12.6 µM	–	4.67	20 µM	–	CCCCCCCC[S+](C)CC(P(=O)([O-])O)P(=O)(O)O (stereo unspecified)	4.83	15.8 µM
5.43	–	–	4.85	–	–	CCCCCCCCCCC[S+](C)CC(P(=O)([O-])O)P(=O)(O)O (stereo unspecified)	5.43	–
5.47	–	–	5.55	–	–	CCCCCCCCCCCCC[S+](C)CC(P(=O)([O-])O)P(=O)(O)O (stereo unspecified)	5.51	–
5.85	1.26 µM	4.34	5.95	1 µM	–	CCCCCCCCCCCCCCCC[S+](C)CC(P(=O)([O-])O)P(=O)(O)O (stereo unspecified)	5.97	1 µM
5.91	1.26 µM	5.13	5.85	1.26 µM	–	CCCCCCCCCCCCCCCCCC[S+](C)CC(P(=O)([O-])O)P(=O)(O)O (stereo unspecified)	5.77	1.58 µM
5.94	1.26 µM	4.56	6.02	1 µM	0.251 µM	CCCCCCCCCCCCCCCCCCCC[S+](C)CC(P(=O)([O-])O)P(=O)(O)O (stereo unspecified)	5.83	1.58 µM
6.32	0.501 µM	5.07	4.96	10 µM	–	CCCCCCCCCCCCCC[S+](C)CC(P(=O)([O-])O)P(=O)(O)O (stereo unspecified)	6.06	0.794 µM
6.68	0.2 µM	–	–	–	–	CCCCCCCCCCCC[S+](C)CC(P(=O)([O-])O)P(=O)(O)O (stereo unspecified)	6.54	0.316 µM
